According to ChEMBL document CHEMBL4024713, “Novel aryl piperazines for alleviation of 'andropause' associated prostatic disorders and depression” (Eur J Med Chem, 2017):

Assays:
LNCaP = experiment: Cytotoxicity against human LNCAP cells after 24 hrs by MTT assay; type: functional, cell-based
PC-3 = experiment: Cytotoxicity against human PC3 cells after 24 hrs by MTT assay; type: functional, cell-based; conditions: PC-3, 24 h
DU-145 = experiment: Cytotoxicity against human DU145 cells after 24 hrs by MTT assay; type: functional, cell-based; conditions: DU-145, 24 h
Rattus norvegicus [1] = experiment: Anti-androgenic activity in citral-induced prostatic hyperplasia Sprague-Dawley rat model assessed as prostate weight at 10 mg/kg, po administered once daily coadministered with citral for 21 days measured 24 hrs last post dose (reference value: 100%); type: functional
Outline: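 Adult male Sprague-Dawley rats (250-280 g, n = 5), citral 100 mg/kg orally once daily for 28 days. From day 8, compound or flutamide at 10 mg/kg orally once daily for the remaining 21 days. Prostate weight is expressed relative to the citral group (100%). Prostates fixed in 10% formalin; 5 μ sections stained with H&E, examined by light microscopy.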

Rattus norvegicus [2] = experiment: Toxicity in citral-induced prostatic hyperplasia Sprague-Dawley rat model assessed as effect on testis weight at 10 mg/kg, po administered once daily coadministered with citral for 21 days measured 24 hrs last post dose; type: organism-based; conditions: in vivo
Rattus norvegicus [3] = experiment: Toxicity in citral-induced prostatic hyperplasia Sprague-Dawley rat model assessed as effect on epididymis weight at 10 mg/kg, po administered once daily coadministered with citral for 21 days measured 24 hrs last post dose; type: organism-based; conditions: in vivo
Mus musculus = experiment: Toxicity in Swiss albino mouse assessed as effect on locomotor activity at 20 mg/kg, po measured at 5 mins interval for 90 mins by open field test; type: organism-based; conditions: in vivo
Outline: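 Male Swiss albino mice in an activity chamber, infrared beam-break counting over 24 intervals of 5 min (120 min). Oral dosing after the 6th interval; six animals per group.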

[4] = Cmax in Sprague-Dawley rat serum at 10 mg/kg, iv administered as single dose by LC-MS/MS analysis; type: ADME, organism-based; parameters: dose 10 mg/kg, route intravenous
Outline: (§1)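 Male Sprague Dawley rats (250 ± 25 g), fasted overnight (12-16 h), n = 3 per time point; single 10 mg/kg dose orally by feeding needle, or iv from DMSO solution. Serum, prostate and hypothalamus collected up to 48 h post oral dose; hypothalamus from three rats pooled. LC-MS/MS (MRM, phenacetin internal standard), linear 5-400 ng/mL; noncompartmental and compartmental analysis.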

[5] = Clearance in Sprague-Dawley rat serum at 10 mg/kg, iv administered as single dose by LC-MS/MS analysis; type: ADME, organism-based; outline: as §1
[6] = Tmax in Sprague-Dawley rat serum at 10 mg/kg, po administered as single dose by LC-MS/MS analysis; type: ADME, organism-based; outline: as §1
[7] = AUClast in Sprague-Dawley rat serum at 10 mg/kg, po administered as single dose by LC-MS/MS analysis; type: ADME, organism-based; parameters: dose 10 mg/kg, route oral, time 0 - last; outline: as §1
Serum = experiment: Volume of distribution at steady state in Sprague-Dawley rat serum at 10 mg/kg, po administered as single dose by LC-MS/MS analysis; type: ADME, organism-based; conditions: in vivo; outline: as §1
[8] = Oral bioavailability in Sprague-Dawley rat serum at 10 mg/kg administered as single dose by LC-MS/MS analysis; type: ADME, organism-based; outline: as §1
[9] = Tmax in Sprague-Dawley rat prostate at 10 mg/kg, po administered as single dose by LC-MS/MS analysis; type: ADME, organism-based, Prostate gland; outline: as §1
[10] = AUClast in Sprague-Dawley rat prostate at 10 mg/kg, po administered as single dose by LC-MS/MS analysis; type: ADME, organism-based, Prostate gland; conditions: in vivo; outline: as §1
[11] = Clearance in Sprague-Dawley rat prostate at 10 mg/kg, po administered as single dose by LC-MS/MS analysis; type: ADME, organism-based, Prostate gland; conditions: in vivo; outline: as §1
[12] = Ratio of drug level in prostate to serum in Sprague-Dawley rat at 10 mg/kg, po administered as single dose by LC-MS/MS analysis; type: ADME, organism-based; outline: as §1
[13] = Half life in Sprague-Dawley rat hypothalamus at 10 mg/kg, po administered as single dose by LC-MS/MS analysis; type: ADME, organism-based; outline: as §1
[14] = Ratio of drug level in hypothalamus to serum in Sprague-Dawley rat at 10 mg/kg, po administered as single dose by LC-MS/MS analysis; type: ADME, organism-based; outline: as §1

Cmax [4]: 520 ng/mL
clearance [5]: 68.3 mL/min/kg
Tmax [6]: 1 h
AUC(0-t) [7]: 900 ng·h/mL
Vdss (Serum): 23.7 L/kg
bioavailability [8]: 35.4%
Tmax [9]: 4 h
AUClast [10]: 10.7 µg·h/g
CL [11]: 0.3 g/h/kg
Kp [12]: 11.8
half-life [13]: 129 h
Kp [14]: 4.6
SMILES: c1ccc(N2CCN(CCCN3CCN(c4ccccn4)CC3)CC2)nc1
EC50 (LNCaP): 15.6 µM
EC50 (PC-3): > 80 µM
EC50 (DU-145): > 80 µM
Activity (Rattus norvegicus [1]): 53.8%
Activity (Rattus norvegicus [2]): Non-Toxic
Activity (Rattus norvegicus [3]): Non-Toxic
Activity (Mus musculus): Non-Toxic
